Source: ChEMBL document CHEMBL1132980, “1,2,4-Triazolo[4,3-a]quinoxalin-1-one: a versatile tool for the synthesis of potent and selective adenosine receptor antagonists” (J Med Chem, 2000)

How the values were obtained:
Adenosine receptor A3 [1] = target: T1, Adenosine receptor A3 (Homo sapiens, UniProt P0DMS8); test: Binding affinity towards human adenosine A3 receptor expressed in HEK293 cells in presence of [125I]-AB-MECA at a concentration of 1 uM; assay type: cell-based
T1 sequence (P0DMS8 whole entry): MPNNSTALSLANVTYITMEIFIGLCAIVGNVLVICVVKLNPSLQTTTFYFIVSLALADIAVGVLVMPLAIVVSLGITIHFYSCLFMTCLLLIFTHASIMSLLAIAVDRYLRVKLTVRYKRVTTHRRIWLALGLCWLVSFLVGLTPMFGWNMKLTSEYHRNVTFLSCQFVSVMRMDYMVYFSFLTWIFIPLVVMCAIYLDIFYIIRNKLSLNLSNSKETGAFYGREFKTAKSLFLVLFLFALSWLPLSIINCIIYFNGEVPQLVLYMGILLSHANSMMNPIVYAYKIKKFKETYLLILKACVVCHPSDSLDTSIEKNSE

Adenosine receptor A1 [2] = target: T2, Adenosine receptor A1 (Bos taurus, UniProt P28190); test: Binding affinity towards adenosine A1 receptor of bovine brain membrane in presence of [3H]CHA at a concentration of 20 uM
T2 sequence (P28190 whole entry): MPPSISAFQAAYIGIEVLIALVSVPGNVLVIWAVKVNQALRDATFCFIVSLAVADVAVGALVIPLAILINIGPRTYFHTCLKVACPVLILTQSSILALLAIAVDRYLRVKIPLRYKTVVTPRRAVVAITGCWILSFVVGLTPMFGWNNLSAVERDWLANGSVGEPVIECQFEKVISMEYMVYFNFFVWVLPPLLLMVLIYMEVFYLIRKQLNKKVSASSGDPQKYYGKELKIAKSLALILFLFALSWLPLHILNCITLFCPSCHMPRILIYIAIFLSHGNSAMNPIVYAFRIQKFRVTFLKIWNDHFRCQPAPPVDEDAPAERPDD
In short: (§1)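 Compounds dissolved in DMSO (2% in buffer), with blank runs for solvent effect. Membrane protein measured after solubilization in 0.75 N NaOH against a BSA standard.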

[3] = tested on: Adenosine receptor A2a (Bos taurus); test: Binding affinity towards adenosine A2A receptor of bovine striatal membrane in presence of [3H]-CGS- at a concentration of 20 uM
[4] = target: T3, Adenosine receptor A3 (Homo sapiens) (UniProt P0DMS8); test: Binding affinity towards human Adenosine A3 receptor expressed in HEK293 cells using [125I]AB-MECA at 1 uM; assay type: cell-based
T3 sequence (whole entry): T1 sequence (P0DMS8 whole entry)

[5] = target: Adenosine receptor A2a (Bos taurus); test: Binding affinity towards Adenosine A2A receptor of bovine striatal membrane using [3H]-CGS- at 20 uM
[6] = target: T4, Adenosine receptor A1 (Bos taurus) (UniProt P28190); test: Binding affinity towards Adenosine A1 receptor of bovine brain membrane using [3H]-CHA at 20 uM; in short: as §1
T4 sequence (whole entry): T2 sequence (P28190 whole entry)

Adenosine receptor A1 [7] = target: T2, Adenosine receptor A1; test: Binding affinity towards adenosine A1 receptor of bovine brain membrane using [3H]-CHA at 20 uM
Adenosine receptor A3 [8] = target: T1, Adenosine receptor A3; test: Binding affinity towards human adenosine A3 receptor expressed in HEK293 cells using [125I]AB-MECA at 1 uM; assay type: cell-based
[9] = tested on: Adenosine receptor A2a (Bos taurus); test: Binding affinity towards adenosine A2A receptor of bovine striatal membrane in presence of [3H]-CGS-

Row | Compound | Ki (Adenosine receptor A3 [1]) [µM] | Ki (Adenosine receptor A1 [2]) [µM] | inhibition [3] [%] | further results
1 | Cc1cccc(-n2nc3c(NC4CCCC4)nc4ccccc4n3c2=O)c1 | 0.0275 |  |  | 
2 | O=c1n(-c2ccccc2)nc2c(NCc3ccccc3)nc3ccccc3n12 | 1.7 | 0.055 | 59 | 
3 | O=c1[nH]c2ccccc2n2c(=O)n(-c3cccc(F)c3)nc12 | 0.063 | 0.2 | 20 | 
4 | Cc1ccc(-n2nc3c(=O)[nH]c4ccccc4n3c2=O)cc1 | 0.025 | 0.155 | 0 | 
5 | O=C(Nc1ccccc1)Nc1nc2ccccc2n2c(=O)n(-c3ccccc3)nc12 | 0.276 |  |  | 
6 | CCCn1c(=O)c2nn(-c3ccccc3)c(=O)n2c2ccccc21 | 1.25 | 0.406 | 44 | 
7 | O=c1n(-c2ccccc2)nc2c(NC3CCCCC3)nc3ccccc3n12 | 0.506 | 0.00143 |  | 
8 | Nc1nc2ccccc2n2c(=O)n(-c3ccccc3)nc12 |  |  |  | inhibition [4]: 36%
9 | O=C(Cc1ccccc1)Nc1nc2ccccc2n2c(=O)n(-c3ccccc3)nc12 | 0.00375 | 0.0063 | 62 | 
10 | O=c1n(-c2ccc(Cl)cc2)nc2c(NC3CCCCC3)nc3ccccc3n12 | 0.0561 | 0.0801 | 0 | 
11 | O=c1n(-c2cccc(F)c2)nc2c(NC3CCCCC3)nc3ccccc3n12 | 0.0442 | 0.0049 |  | Ki [5]: 0.066 µM
12 | CCC(=O)Nc1nc2ccccc2n2c(=O)n(-c3ccccc3)nc12 | 0.0158 | 0.0093 |  | 
13 | C#CCn1c(=O)c2nn(-c3ccccc3)c(=O)n2c2ccccc21 | 0.479 |  |  | 
14 | Cn1c(=O)c2nn(-c3ccc(Cl)cc3)c(=O)n2c2ccccc21 | 0.137 |  | 8 | inhibition [6]: 29%
15 | Nc1nc2ccccc2n2c(=O)n(-c3cccc(F)c3)nc12 | 0.157 | 0.0285 |  | 
16 | Cn1c(=O)c2[nH]c(C3CCCC3)nc2n(C)c1=O [8-CYCLOPENTYLTHEOPHYLLINE] |  |  |  | Ki (Adenosine receptor A1 [7]): 0.0005 µM; Ki (Adenosine receptor A3 [8]): 1.3 µM
17 | COc1ccc(-n2nc3c(N)nc4ccccc4n3c2=O)cc1 | 0.0453 | 0.312 |  | 
18 | Cc1ccc(N2CN3C(=N2)C(=O)Nc2ccccc23)cc1 | 0.197 |  |  | inhibition [6]: 48%
19 | O=C(Nc1nc2ccccc2n2c(=O)n(-c3ccccc3)nc12)c1ccccc1 | 0.00147 | 0.0896 | 53 | 

Row | Compound | Ki (Adenosine receptor A3 [1]) [µM] | Ki (Adenosine receptor A1 [2]) [µM] | inhibition [3] [%] | further results
20 | O=c1[nH]c2ccccc2n2c(=O)n(-c3ccccc3)nc12 | 0.08 | 0.515 | 64 | 
21 | O=c1n(-c2cccc(F)c2)nc2c(NC3CCCC3)nc3ccccc3n12 | 0.173 | 0.0011 |  | Ki [9]: 0.148 µM
22 | Nc1nc2ccccc2n2c(=O)n(-c3ccc(Cl)cc3)nc12 | 0.329 | 0.426 | 37 | 
23 | Nc1cccc2c1nc(N)c1nn(-c3ccccc3)c(=O)n12 |  |  |  | inhibition [4]: 54%
24 | Cc1cccc(-n2nc3c(N)nc4ccccc4n3c2=O)c1 | 0.0285 | 0.02 |  | 
25 | O=c1n(-c2ccccc2)nc2c(NCCc3ccccc3)nc3ccccc3n12 | 0.201 | 0.0048 | 59 | 
26 | Cc1ccc(-n2nc3c(N)nc4ccccc4n3c2=O)cc1 | 0.0483 |  |  | 
27 | COc1ccc(NC(=O)Nc2nc3ccccc3n3c(=O)n(-c4ccccc4)nc23)cc1 | 0.96 | 2.6 |  | 
28 | O=c1n(-c2ccccc2)nc2c(NC3CCCC3)nc3ccccc3n12 | 0.0554 | 0.00042 |  | 
29 | O=c1n(-c2ccccc2)nc2c(NCCCc3ccccc3)nc3ccccc3n12 | 0.0409 | 0.0179 | 61 | 
30 | Cc1ccc(-n2nc3c(=O)n(C)c4ccccc4n3c2=O)cc1 | 0.504 |  | 0 | inhibition [6]: 22%
31 | Cc1cccc(-n2nc3c(=O)[nH]c4ccccc4n3c2=O)c1 | 0.091 | 0.436 | 5 | 
32 | COc1ccc(-n2nc3c(=O)[nH]c4ccccc4n3c2=O)cc1 | 0.016 | 0.934 |  | 
33 | O=c1n(-c2ccccc2)nc2c(NCC(c3ccccc3)c3ccccc3)nc3ccccc3n12 |  |  |  | Ki (Adenosine receptor A1 [7]): 0.054 µM; Ki (Adenosine receptor A3 [8]): 1.02 µM
34 | CC(=O)Nc1nc2ccccc2n2c(=O)n(-c3ccccc3)nc12 | 0.002 | 0.0043 |  | 
35 | Cc1cccc(-n2nc3c(NC4CCCCC4)nc4ccccc4n3c2=O)c1 | 0.548 | 0.0042 | 41 | 
36 | O=c1[nH]c2ccccc2n2c(=O)n(-c3ccc(Cl)cc3)nc12 | 0.114 | 1.02 |  | 
37 | Nc1nc2c(NCc3ccccc3)cccc2n2c(=O)n(-c3ccccc3)nc12 |  | 0.73 |  | inhibition [4]: 30%; Ki [5]: 0.0065 µM
38 | Cn1c(=O)c2nn(-c3ccccc3)c(=O)n2c2ccccc21 | 0.0366 | 0.309 | 53 | 
